MBD2 inh: inhibitors of MBD2 binding to methylated DNA, primary screen, biochemical, TR-FRET, DNA-binding domain, human; inhibition, % at 4.4 µM; MBD2 binding to methylated oligonucleotide; Methyl-CpG-binding domain protein 2 (Homo sapiens), Q9UBB5; 370,000 tested, 0.31% active; in the data active = inhibition above about 13%
PRMT1 FP inh: PRMT1 methyltransferase inhibitors, primary screen, biochemical, fluorescence polarization; Protein arginine N-methyltransferase 1 (Homo sapiens), Q99873; recombinant PRMT1, activity-based probe fluorescence polarization; inhibition, % at 2.79 µM; 370,000 tested, 1.3% active;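 active = inhibition above about 21% made by adding two undisclosed values, limit read from the data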
Target sequence (Q99873 whole entry, looked up): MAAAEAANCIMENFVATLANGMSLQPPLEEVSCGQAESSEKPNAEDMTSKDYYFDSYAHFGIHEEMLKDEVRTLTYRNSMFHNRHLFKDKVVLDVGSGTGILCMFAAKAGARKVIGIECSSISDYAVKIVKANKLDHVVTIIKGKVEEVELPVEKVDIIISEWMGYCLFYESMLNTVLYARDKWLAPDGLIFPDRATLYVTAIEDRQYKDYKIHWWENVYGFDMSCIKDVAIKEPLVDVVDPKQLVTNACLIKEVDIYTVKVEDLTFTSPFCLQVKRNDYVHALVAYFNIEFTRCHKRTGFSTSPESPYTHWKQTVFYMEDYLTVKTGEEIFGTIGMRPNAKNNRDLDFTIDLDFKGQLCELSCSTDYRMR
UHRF1 MBD2 ctr: UHRF1 methylated DNA binding inhibitors, primary screen, counter-screen for MBD2 inhibitor project, biochemical, TR-FRET, human UHRF1, single concentration; inhibition, % at 4.4 µM; 370,000 tested, 0.75% active; UHRF1 binding to methylated oligo; E3 ubiquitin-protein ligase UHRF1 (Homo sapiens), Q96T88; in the data active = inhibition above about 21%;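 also: UHRF1 SRA domain binding a hemimethylated CpG hairpin DNA probe; 0% = median of test compound wells and 100% = reference inhibitor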
LEDGF integ inh: blockers of LEDGF/p75-dependent integrase strand transfer – biochemical, TR-FRET, high throughput, primary screen; HIV-1 integrase (with human LEDGF/p75); TR-FRET IN-LEDGF/p75 DNA integration, Eu/Cy5; inhibition, % at 3.7 µM; 370,000 tested, 0.64% active; AID 743269, 2014;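 active = inhibition above the screen-wide mean plus 3 SD, cut at about 13% in these data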;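 also: signal is the Cy5 over europium emission ratio at 671 and 618 nm; 0% = plate median of compound wells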
RBBP9 inhibitor: human RBBP9 inhibitors, primary screen, biochemical, fluorescence polarization, FP-Rh probe, HTS | Serine hydrolase RBBP9 (Homo sapiens), O75884 | recombinant RBBP9 | inhibition, % at 7.94 µM | 220,000 tested, 0.2% active | AID 1515, 2009;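 active = inhibition above the campaign mean of all tested compounds plus 3 SD, cut at about 14% in these data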;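 also: plate controls were DMSO wells with RBBP9 for no effect and wells lacking RBBP9 protein for full effect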
Target sequence (O75884 whole entry, looked up): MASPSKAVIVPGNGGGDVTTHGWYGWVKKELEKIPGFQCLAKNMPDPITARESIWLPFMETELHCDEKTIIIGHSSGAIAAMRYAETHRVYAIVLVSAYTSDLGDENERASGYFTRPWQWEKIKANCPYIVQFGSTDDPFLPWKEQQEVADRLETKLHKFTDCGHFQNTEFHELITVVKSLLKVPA
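Assay system: recombinant human RBBP9; Reagent: Serine-hydrolase probe FP-Rh, 375 nM pre-mixing; Doses: 7.94 µM single dose, 0.794% DMSO; Incubation: 30 min then 45 min, 25 °C; Detection: fluorescence polarization (mP), excitation 525 nm, emission 598 nm; Evaluation: percent inhibition from mP, scaled between DMSO and no-protein wells.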
ABHD5-PLIN5 inh: ABHD5-PLIN5 interaction inhibitors, primary screen, cell lysate, split luciferase complementation, luminescence; Split G. princeps luciferase complementation, 4 h; inhibition, % at 4 µM; 360,000 tested, 0.78% active; Perilipin-5 (Homo sapiens) + 1-acylglycerol-3-phosphate O-acyltransferase ABHD5 (Homo …; AID 602281, 2012;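 active = inhibition above the mean inhibition across every tested compound plus 3 SD, cut at about 22% in these data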;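 also: 0% = DMSO only wells and the 100% control is not disclosed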
The depositor's hits bear a star; x = no result given. Compounds with a hit are over-represented: about 3.1% of the library has one in this group of screens.

SMILES | MBD2 inh | PRMT1 FP inh | UHRF1 MBD2 ctr | LEDGF integ inh | RBBP9 inhibitor | ABHD5-PLIN5 inh
CN1C2=N[C@@H](c3ccc4c(c3)OCO4)CC(=O)N2/C(=C\c2ccccc2)[C@@H]1c1ccccc1 | -3 | 1 | 2 | 0 | x | x
CC1CCN(C(=S)c2ccc3c(c2)OCO3)CC1 | 0 | -2 | 61* | 2 | -5 | 1
CN1CCN(CCc2nc3cc(NC(=O)COc4ccccc4)ccc3n2C)CC1 | 4 | -1 | 0 | 0 | -10 | 7
O=c1c2c3c(sc2n(CCN2CCCC2)c(=O)n1Cc1ccco1)CCCCC3 | -4 | 0 | 0 | 3 | -8 | 16
CCOC(=O)N1CCN(C(=O)CNS(=O)(=O)c2cccs2)CC1 | 3 | 1 | -1 | -1 | -2 | 1
C=CCn1c(CNS(=O)(=O)c2ccc(F)cc2)n[nH]c1=S | -1 | 4 | 42* | -7 | x | -9
O=C1S/C(=C\c2cccs2)C(=O)N1c1ccc(O)cc1 | 1 | 2 | -4 | 0 | x | -5
CN1c2ccccc2C(O)=C(C(=S)Nc2ccccc2)S1(=O)=O | -1 | 22* | -2 | 0 | -4 | -11
c1ccc(-c2noc(C3CCC3)n2)nc1 | 11 | 3 | 25* | 1 | -4 | 7
CCn1c2ccccc2c2cc(C=Nn3c(-c4ccccc4C)n[nH]c3=S)ccc21 | 9 | 23* | 2 | -1 | x | x
CCCc1nc2ccc(C(=O)OC)cn2c1Cc1ccccc1 | 11 | 3 | 25* | -4 | x | -6
COc1cc(NC(=O)CSc2nnnn2Cc2ccc3c(c2)OCO3)cc(OC)c1 | 13 | 0 | 24* | 4 | -2 | 1
CC(C)(C)c1ccc(C(=O)NCc2nnc(SCC(=O)NC3CCCCC3)o2)cc1 | 3 | 21* | 7 | -1 | x | -5
CCC(Cc1ccccc1)NCc1c(C(=O)O)c(C)n(Cc2ccccc2)c1C (configuration not stated) | -1 | 5 | 30* | -9 | -2 | 7
C[C@@H]1CN([C@H](C)CO)C(=O)c2cc(NS(=O)(=O)c3ccccc3)ccc2O[C@@H](C)CCCCO[C@@H]1CN(C)Cc1ccc(Cl)c(Cl)c1 | -3 | 4 | 0 | -1 | x | x
CCCC1CCC2(CCCN2CCOC(=O)Nc2ccc(OC)cc2)CC1 (configuration not stated) | 4 | -2 | 2 | -1 | x | x
N#Cc1cccc(NC(=O)OCCN2C(=O)CCC23CCC(c2ccc(Cl)cc2)CC3)c1 (configuration not stated) | -1 | -2 | -1 | 1 | x | x
N#CCc1c(C#N)c(N)nc(N2CCCC(CO)C2)c1C#N (configuration not stated) | 1 | 23* | -2 | 1 | -1 | 6
Oc1ccc(C[C@H]2CN([C@@H](Cc3ccc(O)cc3)CN3CCC[C@@H]3CN3C(=S)NC[C@@H]3Cc3ccccc3)C(=S)N2CCc2ccccc2)cc1 | 1 | 4 | 0 | -3 | x | 27*
CCCCn1nc(NC(=O)CC)c2cc3cc(OC)ccc3nc21 | 11 | 13 | 22* | -2 | x | -1
C=CC[C@@]1(c2ccc(Br)cc2OC)Oc2ccccc2-c2nccnc21 | 2 | 1 | 1 | -1 | x | x
CCOC(=O)c1sc(N(Cc2ccccc2)C(=O)CCl)nc1C | -2 | 22* | 0 | -1 | x | 5
O=C(CCn1c(=O)[nH]c2ccccc2c1=O)NCCSCc1ccccc1 | 0 | 1 | 15 | -3 | 6 | 1
COc1cccc(CNC(=O)[C@H]2CCCN2C(=O)[C@H]2CCCN2C(=O)c2c(F)cccc2F)c1 | 3 | 3 | 2 | 0 | x | x
O=C(Nc1cc(C(F)(F)F)ccc1N1CCOCC1)c1cnccn1 | 0 | -2 | 0 | 2 | x | 0
SMILES | MBD2 inh | PRMT1 FP inh | UHRF1 MBD2 ctr | LEDGF integ inh | RBBP9 inhibitor | ABHD5-PLIN5 inh
Cc1nnc(SCC(=O)c2ccc(Cl)cc2)n(N)c1=O | -4 | 37* | 3 | -3 | 18* | -30
Cc1nc2ccc(NC(=O)c3cc([N+](=O)[O-])cc([N+](=O)[O-])c3Cl)cc2s1 | 2 | 15 | -9 | 0 | 9 | 56*
CCOc1ccc(C(=O)NCC(C)NC(=O)c2ccc(OCC)cc2)cc1 (configuration not stated) | 6 | 0 | 24* | 4 | x | -3
CCN(C)c1nc(C)nc2c1nnn2Cc1ccccc1 | 1 | -1 | 0 | 0 | x | x
CC1CC(C)CN(C(=O)COC(=O)c2ccc(S(=O)(=O)N(C)c3ccccc3)cc2)C1 (configuration not stated) | 2 | -3 | 21* | 7 | x | 9
CCC(Sc1nc2ncnc(N)c2[nH]1)C(=O)O (configuration not stated) | 2 | 4 | 21* | 0 | -8 | -1
C[C@H]1[C@@H](OC(=O)NCCc2c[nH]c3ccccc23)CC[C@@]23CCCN2C(=O)CCC[C@@H]13 | -1 | 0 | -1 | -6 | x | x
CC(C)Cc1nnc(NC(=O)CCS(=O)(=O)c2ccc(Cl)cc2)s1 | 11 | 5 | 24* | 4 | x | 0
Oc1ccc(N2CCN(Cc3cc4c(cc3Br)OCCO4)CC2)cc1 | 0 | 23* | -4 | 2 | x | 12
Cc1cnc([N+](=O)[O-])n1CCOC(=O)NC(=O)c1ccc(C(F)(F)F)cc1 | -7 | -4 | 1 | 3 | 0 | -7
